Measurements: ChEMBL document CHEMBL1155506 (J Med Chem, 2010)
Activity calls are given as the source filed them. No cut-off for these calls is given here.

Legend:
[1] = biological target: T1, 5-hydroxytryptamine receptor 2A (Homo sapiens, UniProt P28223); test: Displacement of [125I]DOI from human recombinant 5HT2A receptor expressed in HEK293 cells by scintillation counting; format: cell-based
Summary of the method: (§1)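 Crude plasma membranes from HEK293 cells stably expressing the human receptor (5–25 μg protein), in 20 mM HEPES pH 7.4 with 10 mM MgCl2. Incubated with 0.5 nM [125I]DOI and test compound (1 pM–10 μM) for 1 h at room temperature; nonspecific binding defined with 10 μM cold DOI. Filtered, washed with ice-cold Tris buffer and scintillation counted in triplicate.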

[2] = biological target: T2, 5-hydroxytryptamine receptor 2C (Homo sapiens, UniProt P28335); test: Displacement of [125I]DOI from human recombinant 5HT2C receptor expressed in HEK293 cells by scintillation counting; format: cell-based; summary of the method: as §1
T2 sequence (P28335 whole entry): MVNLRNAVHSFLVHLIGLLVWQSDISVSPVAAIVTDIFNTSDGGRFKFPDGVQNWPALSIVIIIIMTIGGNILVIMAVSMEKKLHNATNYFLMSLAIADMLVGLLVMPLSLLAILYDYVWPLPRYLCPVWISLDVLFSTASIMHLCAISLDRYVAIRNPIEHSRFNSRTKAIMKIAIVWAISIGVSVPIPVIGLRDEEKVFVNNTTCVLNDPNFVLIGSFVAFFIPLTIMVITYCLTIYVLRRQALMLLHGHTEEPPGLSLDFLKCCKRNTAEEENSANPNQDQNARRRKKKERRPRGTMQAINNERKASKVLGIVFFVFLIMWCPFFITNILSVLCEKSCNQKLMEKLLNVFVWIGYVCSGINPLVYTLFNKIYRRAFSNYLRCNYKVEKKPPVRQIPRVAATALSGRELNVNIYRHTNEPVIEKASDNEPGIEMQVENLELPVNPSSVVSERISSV

[3] = biological target: T3, hERG (KCNH2) (Homo sapiens, UniProt Q12809); test: Inhibition of human ERG at 3 uM by patch clamp assay
[4] = Antiplatelet activity in human platelet rich plasma assessed as inhibition of ADP-induced aggregation preincubated for 1 min before 5-HT and ADP challenge measured after 3 mins by turbidimetry
[5] = Cmax in Sprague-Dawley rat at 10 mg/kg, po after 24 hrs by HPLC/MS/MS assay; format: ADME, organism-based; design: dose 10 mg/kg, route oral; settings: in vivo
Summary of the method: (§2)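 Male rats fasted overnight before oral dosing; 10 mg/kg po and 2 mg/kg iv in 80% PEG400/20% phosphate buffered saline. Jugular vein blood was sampled at 0.25–21 h over 24 h, and heparin plasma was assayed by HPLC/MS/MS (MRM, positive electrospray, internal standard; LLOQ 1 ng/mL, ULOQ 2000 ng/mL). %F is taken relative to the 2 mg/kg iv dose. Mean of n = 3 animals.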

[6] = AUC (0 to last) in Sprague-Dawley rat at 10 mg/kg, po after 24 hrs by HPLC/MS/MS analysis; format: ADME, organism-based; design: time 0 - last, dose 10 mg/kg, route oral; settings: plasma; summary of the method: as §2
[7] = Half life in Sprague-Dawley rat at 10 mg/kg, po by HPLC/MS/MS analysis; format: ADME, organism-based; design: dose 10 mg/kg, route oral; settings: in vivo; summary of the method: as §2
[8] = Total clearance in Sprague-Dawley rat at 2 mg/kg, iv after 24 hrs by HPLC/MS/MS analysis; format: ADME, organism-based; design: dose 2 mg/kg, route intravenous; settings: in vivo; summary of the method: as §2
[9] = Volume of distribution at steady state in Sprague-Dawley rat at 2 mg/kg, iv after 24 hrs by HPLC/MS/MS analysis; format: ADME, organism-based; design: dose 2 mg/kg, route intravenous; settings: in vivo, read-out: Vdss; summary of the method: as §2
[10] = Bioavailability in Sprague-Dawley rat at 2 mg/kg, iv after 24 hrs by HPLC/MS/MS analysis; format: ADME, organism-based; settings: in vivo; summary of the method: as §2
[11] = biological target: T1, 5-hydroxytryptamine receptor 2A; test: Inverse agonist activity at human 5HT2A receptor expressed in HEK293 cells assessed as inhibition of inositol phosphate accumulation; format: functional, cell-based
[12] = biological target: Voltage-gated inwardly rectifying potassium channel KCNH2 (Homo sapiens, UniProt Q12809); test: Inhibition of human ERG by patch clamp assay
[13] = Cmax in dog at 10 mg/kg, po after 24 hrs by HPLC/MS/MS assay; format: ADME, organism-based, Canis lupus familiaris; design: dose 10 mg/kg, route oral; settings: in vivo
Summary of the method: (§3)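 Oral dose 10 mg/kg; %F calculated relative to a 2 mg/kg iv dose. Values are the mean of n = 3 animals.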

[14] = AUC (0 to last) in dog at 10 mg/kg, po after 24 hrs by HPLC/MS/MS analysis; format: ADME, organism-based, Canis lupus familiaris; design: time 0 - last, dose 10 mg/kg, route oral; settings: plasma; summary of the method: as §3
[15] = Half life in dog at 10 mg/kg, po by HPLC/MS/MS analysis; format: ADME, organism-based, Canis lupus familiaris; design: dose 10 mg/kg, route oral; settings: in vivo; summary of the method: as §3
[16] = Total clearance in dog at 2 mg/kg, iv after 24 hrs by HPLC/MS/MS analysis; format: ADME, organism-based, Canis lupus familiaris; design: dose 2 mg/kg, route intravenous; settings: in vivo; summary of the method: as §3
[17] = Volume of distribution at steady state in dog at 2 mg/kg, iv after 24 hrs by HPLC/MS/MS analysis; format: ADME, organism-based, Canis lupus familiaris; design: dose 2 mg/kg, route intravenous; settings: in vivo, read-out: Vdss; summary of the method: as §3
[18] = Bioavailability in dog at 2 mg/kg, iv after 24 hrs by HPLC/MS/MS analysis; format: ADME, organism-based, Canis lupus familiaris; settings: in vivo; summary of the method: as §3
[19] = Cmax in monkey at 10 mg/kg, po after 24 hrs by HPLC/MS/MS assay; format: ADME, organism-based, Macaca mulatta; design: dose 10 mg/kg, route oral; settings: rhesus monkey, in vivo; summary of the method: as §3
[20] = AUC (0 to last) in monkey at 10 mg/kg, po after 24 hrs by HPLC/MS/MS analysis; format: ADME, organism-based, Macaca mulatta; design: time 0 - last, dose 10 mg/kg, route oral; settings: rhesus monkey, plasma; summary of the method: as §3
[21] = Half life in monkey at 10 mg/kg, po by HPLC/MS/MS analysis; format: ADME, organism-based, Macaca mulatta; design: dose 10 mg/kg, route oral; settings: rhesus monkey, in vivo; summary of the method: as §3
[22] = Total clearance in monkey at 2 mg/kg, iv after 24 hrs by HPLC/MS/MS analysis; format: ADME, organism-based, Macaca mulatta; design: dose 2 mg/kg, route intravenous; settings: rhesus monkey, in vivo; summary of the method: as §3
[23] = Volume of distribution at steady state in monkey at 2 mg/kg, iv after 24 hrs by HPLC/MS/MS analysis; format: ADME, organism-based, Macaca mulatta; design: dose 2 mg/kg, route intravenous; settings: rhesus monkey, in vivo, read-out: Vdss; summary of the method: as §3
[24] = Bioavailability in monkey at 2 mg/kg, iv after 24 hrs by HPLC/MS/MS analysis; format: ADME, organism-based, Macaca mulatta; settings: rhesus monkey, in vivo; summary of the method: as §3
[25] = biological target: 5-hydroxytryptamine receptor 2B (Homo sapiens, UniProt P41595); test: Displacement of [125I]DOI from human recombinant 5HT2B receptor expressed in HEK293 cells by scintillation counting; format: cell-based
[26] = Ratio of drug level in brain to plasma in Sprague-Dawley rat at 30 mg/kg, po after 24 hrs; format: ADME, organism-based; design: dose 30 mg/kg, route oral; settings: read-out: BPR
[27] = Antiplatelet activity in dog platelet rich plasma assessed as inhibition of ADP-induced aggregation treated 10 mins after ADP challenge measured after 3 mins by turbidimetry; format: functional; settings: Canis lupus familiaris
[28] = tested on: Canis familiaris; test: Ex vivo inhibition of serotonin-mediated amplification of collagen-stimulated platelet aggregation in Beagle dog at 10 mg/kg, po administered as single dose measured after 1 hr; format: functional, organism-based; design: dose 10 mg/kg; settings: Canis lupus familiaris
Summary of the method: (§4)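 Beagle dogs given a single oral dose of 10 mg/kg. Serotonin-mediated amplification of collagen-stimulated aggregation measured in whole blood ex vivo at 1, 6, 12 and 24 h post-dose.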

[29] = tested on: Canis familiaris; test: Ex vivo inhibition of serotonin-mediated amplification of collagen-stimulated platelet aggregation in Beagle dog at 10 mg/kg, po administered as single dose measured after 6 hrs; format: functional; settings: Canis lupus familiaris; summary of the method: as §4
[30] = tested on: Canis familiaris; test: Ex vivo inhibition of serotonin-mediated amplification of collagen-stimulated platelet aggregation in Beagle dog at 10 mg/kg, po administered as single dose measured after 12 hrs; format: functional; settings: Canis lupus familiaris; summary of the method: as §4
[31] = tested on: Canis familiaris; test: Ex vivo inhibition of serotonin-mediated amplification of collagen-stimulated platelet aggregation in Beagle dog at 10 mg/kg, po administered as single dose measured after 24 hrs; format: functional; settings: Canis lupus familiaris; summary of the method: as §4
[32] = tested on: Canis familiaris; test: Ex vivo inhibition of serotonin-mediated amplification of collagen-stimulated platelet aggregation in Beagle dog at 1 mg/kg, po for 10 days measured after 10 days; format: functional, organism-based; design: dose 1 mg/kg; settings: Canis lupus familiaris
Summary of the method: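 Beagle dogs dosed orally with 1 mg/kg daily for 10 days. Serotonin-mediated amplification of collagen-stimulated aggregation then measured in whole blood ex vivo.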

[33] = tested on: Canis familiaris; test: Antithrombotic activity in Beagle dog Folts model of recurrent coronary thrombosis model assessed as inhibition of thrombosis occurrence at 0.07 mg/kg, iv bolus dose followed by continuous fusion of 1.16 ug/kg/min, iv administered before onset of thrombosis; format: functional; settings: Canis lupus familiaris
Summary of the method: (§5)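 Anesthetized dogs in the Folts model of recurrent coronary thrombosis. Given 0.07 mg/kg iv bolus followed by continuous iv infusion of 1.16 μg/kg/min, either before or after onset of recurrent thrombosis. Read-out is flow-time area, compared with saline controls.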

[34] = tested on: Canis familiaris; test: Antithrombotic activity in Beagle dog Folts model of recurrent coronary thrombosis model assessed as inhibition of thrombosis occurrence at 0.07 mg/kg, iv bolus dose followed by continuous fusion of 1.16 ug/kg/min, iv administered after onset of thrombosis; format: functional; settings: Canis lupus familiaris; summary of the method: as §5
[35] = biological target: T3, hERG (KCNH2); test: Inhibition of human ERG at 1 uM by patch clamp assay

T1 sequence (P28223 whole entry): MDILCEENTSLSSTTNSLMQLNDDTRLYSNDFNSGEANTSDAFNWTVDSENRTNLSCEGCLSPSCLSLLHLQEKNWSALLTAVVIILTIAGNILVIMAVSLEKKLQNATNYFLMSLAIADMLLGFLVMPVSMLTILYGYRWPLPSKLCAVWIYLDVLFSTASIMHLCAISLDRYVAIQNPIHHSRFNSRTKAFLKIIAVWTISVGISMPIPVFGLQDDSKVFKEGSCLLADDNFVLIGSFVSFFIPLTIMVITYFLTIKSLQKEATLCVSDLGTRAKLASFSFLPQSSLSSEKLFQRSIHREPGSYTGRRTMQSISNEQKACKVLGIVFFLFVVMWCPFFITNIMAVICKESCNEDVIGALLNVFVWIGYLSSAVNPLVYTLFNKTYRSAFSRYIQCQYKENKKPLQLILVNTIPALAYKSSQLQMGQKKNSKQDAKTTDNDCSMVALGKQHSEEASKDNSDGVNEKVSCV
T3 sequence (Q12809 whole entry): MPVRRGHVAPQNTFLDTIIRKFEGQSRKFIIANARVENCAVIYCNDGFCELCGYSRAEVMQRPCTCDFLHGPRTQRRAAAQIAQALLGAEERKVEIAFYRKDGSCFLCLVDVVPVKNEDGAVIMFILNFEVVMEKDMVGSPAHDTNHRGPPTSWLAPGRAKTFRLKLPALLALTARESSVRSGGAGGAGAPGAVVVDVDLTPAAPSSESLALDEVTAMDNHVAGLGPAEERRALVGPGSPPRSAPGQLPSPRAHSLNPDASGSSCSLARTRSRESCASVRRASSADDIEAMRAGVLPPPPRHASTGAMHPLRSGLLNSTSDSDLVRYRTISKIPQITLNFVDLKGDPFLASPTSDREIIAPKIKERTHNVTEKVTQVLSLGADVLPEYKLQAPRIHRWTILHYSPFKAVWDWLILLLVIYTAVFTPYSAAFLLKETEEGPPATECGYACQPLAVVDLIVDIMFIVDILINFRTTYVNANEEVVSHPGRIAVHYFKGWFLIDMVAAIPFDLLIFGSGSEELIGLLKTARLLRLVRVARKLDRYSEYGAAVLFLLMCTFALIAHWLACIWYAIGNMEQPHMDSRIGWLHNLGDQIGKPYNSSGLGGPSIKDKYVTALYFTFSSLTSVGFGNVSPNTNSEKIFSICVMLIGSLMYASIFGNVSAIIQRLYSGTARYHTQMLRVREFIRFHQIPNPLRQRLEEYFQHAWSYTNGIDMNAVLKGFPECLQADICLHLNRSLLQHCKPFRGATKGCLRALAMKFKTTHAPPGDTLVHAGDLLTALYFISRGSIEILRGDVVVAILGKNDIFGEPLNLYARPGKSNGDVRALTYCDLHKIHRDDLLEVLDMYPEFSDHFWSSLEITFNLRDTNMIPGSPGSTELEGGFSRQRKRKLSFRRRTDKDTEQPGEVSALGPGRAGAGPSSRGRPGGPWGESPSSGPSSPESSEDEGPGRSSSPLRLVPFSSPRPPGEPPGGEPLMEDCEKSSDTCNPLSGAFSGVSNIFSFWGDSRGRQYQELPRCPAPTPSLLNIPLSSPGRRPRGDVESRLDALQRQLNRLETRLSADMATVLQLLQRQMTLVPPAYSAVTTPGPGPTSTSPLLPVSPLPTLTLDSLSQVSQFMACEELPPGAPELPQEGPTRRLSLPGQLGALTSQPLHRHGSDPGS
Voltage-gated inwardly rectifying potassium channel KCNH2, sequence (Q12809 whole entry): as above
5-hydroxytryptamine receptor 2B, sequence (P41595 whole entry): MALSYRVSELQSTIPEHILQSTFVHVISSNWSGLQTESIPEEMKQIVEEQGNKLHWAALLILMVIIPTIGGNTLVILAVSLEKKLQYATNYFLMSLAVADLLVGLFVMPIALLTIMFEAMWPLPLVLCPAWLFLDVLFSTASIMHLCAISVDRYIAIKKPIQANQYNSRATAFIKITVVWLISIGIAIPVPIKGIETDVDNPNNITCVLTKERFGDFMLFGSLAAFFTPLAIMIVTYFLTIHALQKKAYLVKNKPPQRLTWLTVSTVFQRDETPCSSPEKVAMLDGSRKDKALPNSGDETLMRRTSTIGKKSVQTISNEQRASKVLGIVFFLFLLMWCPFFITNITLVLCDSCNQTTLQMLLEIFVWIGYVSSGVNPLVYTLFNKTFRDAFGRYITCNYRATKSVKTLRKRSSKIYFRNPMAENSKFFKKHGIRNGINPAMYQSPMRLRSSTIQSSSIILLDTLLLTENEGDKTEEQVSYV

COc1cccc(C(=O)Nc2ccc(OCCN3CCN(S(C)(=O)=O)CC3)c(-c3ccnn3C)c2)c1
Ki [1]: 28 nM
Ki [2]: > 10000 nM
inhibition at 3 µM [3]: 23%

COc1cccc(C(=O)Nc2ccc(OCCN3CCN(C(C)=O)CC3)c(-c3ccnn3C)c2)c1
Ki [1]: 4.5 nM
Ki [2]: > 10000 nM
inhibition at 3 µM [3]: 24%
IC50 [4]: 77 nM

Cn1ncc(Cl)c1-c1cc(NC(=O)c2cccc(F)c2)ccc1OCCN1CCOCC1
Ki [1]: 0.6 nM
Ki [2]: 3380 nM
inhibition at 3 µM [3]: 46%
IC50 [4]: 22 nM

Cn1nccc1-c1cc(NC(=O)c2cccc(C(F)(F)F)c2)ccc1OCCN1CCOCC1
Ki [1]: 0.7 nM
Ki [2]: > 10000 nM
Cmax [5]: 202 ng/mL
AUC(0-t) at 24 h [6]: 288 ng·h/mL
half-life [7]: 1.8 h
clearance [8]: 160 mL/min/kg
Vd [9]: 5.1 L/kg
bioavailability [10]: 27%
IC50 [4]: 18 nM

COc1cccc(C(=O)Nc2ccc(OCCN3CCOCC3)c(-c3ccnn3C)c2)c1 [TEMANOGREL]
Ki [1]: 4.9 nM
Ki [2]: > 10000 nM
IC50 [11]: 5.2 nM
inhibition at 3 µM [3]: 32%
IC50 [12]: 11000 nM
Cmax [5]: 58 ng/mL
AUC(0-t) at 24 h [6]: 43 ng·h/mL
half-life [7]: 1 h
clearance [8]: 367 mL/min/kg
Vd [9]: 29 L/kg
bioavailability [10]: 10%
Cmax [13]: 2280 ng/mL
AUC(0-t) at 24 h [14]: 3540 ng·h/mL
half-life [15]: 0.9 h
clearance [16]: 20 mL/min/kg
Vd [17]: 1.3 L/kg
bioavailability [18]: 45%
Cmax [19]: 1460 ng/mL
AUC(0-t) at 24 h [20]: 1920 ng·h/mL
half-life [21]: 2.1 h
clearance [22]: 15 mL/min/kg
Vd [23]: 0.6 L/kg
bioavailability [24]: 16%
Ki [25]: > 10000 nM
Kp at 24 h [26]: 0.05
IC50 [27]: 23.1 nM
inhibition [28]: Active
inhibition in vivo at 10 mg/kg [29]: 86%
inhibition in vivo at 10 mg/kg [30]: 57%
inhibition in vivo at 10 mg/kg [31]: 58%
inhibition [32]: Active
inhibition in vivo at 0.07 mg/kg [33]: 58%
inhibition in vivo at 0.07 mg/kg [34]: 58%
IC50 [4]: 8.7 nM

Cn1nccc1-c1cc(NC(=O)c2ccc(C(F)(F)F)cc2)ccc1OCCN1CCCC1
Ki [1]: 1.9 nM
Ki [2]: 225 nM
inhibition at 1 µM [35]: 66%
Cmax [5]: 453 ng/mL
AUC(0-t) at 24 h [6]: 3830 ng·h/mL
half-life [7]: 2.8 h
clearance [8]: 18.3 mL/min/kg
Vd [9]: 5.4 L/kg
bioavailability [10]: 43%
IC50 [4]: 2 nM
